Activity calls are given as the source filed them. No cut-off for these calls is given here.
Experiments:
HBMEC-2 [1] = experiment: Protection against H2O2-induced apoptosis in human HBMEC2 cells assessed as reduction in cell disruption at 1.56 to 6.25 uM preincubated for 24 hrs followed by H2O2 addition measured after 4 hrs by Giemsa staining based inverted phase contrast microscopic analysis; assay type: functional
Summary of the method: (§1)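 Cells at 3.5×10^4 cells/mL in 24-well plates were pretreated 24 h with compound at three concentrations, then H2O2 (4.8 mM stock) for 4 h. After PBS washes, cells were fixed in 4% paraformaldehyde/70% cold ethanol for 10 min. Staining was 6% Giemsa or DAPI for 5 min in the dark. Random fields were photographed at 200× by microscope, alongside control and model groups.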

HBMEC-2 [2] = experiment: Protection against H2O2-induced apoptosis in human HBMEC2 cells assessed as reduction in cell shrinkage at 1.56 to 6.25 uM preincubated for 24 hrs followed by H2O2 addition and measured after 4 hrs by Giemsa staining based inverted phase contrast microscopic analysis; assay type: functional; summary of the method: as §1
SH-SY5Y [3] = experiment: Protection against H2O2-induced apoptosis in human SH-SY5Y cells assessed as reduction in cell disruption at 1.56 to 6.25 uM preincubated for 24 hrs followed by H2O2 addition measured after 4 hrs by Giemsa staining based inverted phase contrast microscopic analysis; assay type: functional; summary of the method: as §1
HBMEC-2 [4] = experiment: Protection against H2O2-induced apoptosis in human HBMEC2 cells assessed as decrease in number of irregular cells preincubated for 24 hrs followed by H2O2 addition measured after 4 hrs by DAPI staining based inverted phase contrast microscopic analysis; assay type: functional, cell-based; summary of the method: as §1
SH-SY5Y [5] = experiment: Protection against H2O2-induced apoptosis in human SH-SY5Y cells assessed as decrease in number of irregular cells preincubated for 24 hrs followed by H2O2 addition measured after 4 hrs by DAPI staining based inverted phase contrast microscopic analysis; assay type: functional, cell-based; summary of the method: as §1
SH-SY5Y [6] = experiment: Protection against H2O2-induced apoptosis in human SH-SY5Y cells assessed as decrease in nuclear fragmentation preincubated for 24 hrs followed by H2O2 addition measured after 4 hrs by DAPI staining based inverted phase contrast microscopic analysis; assay type: functional, cell-based; summary of the method: as §1
[7] = Inhibition of H2O2-induced apoptosis in human HBMEC2 cells assessed as normal cells at 1.56 uM preincubated for 24 hrs followed by H2O2 addition measured after 4 hrs by Annexin V-FITC/propidium iodide staining based flow cytometry (reference value: 62.1 %); assay type: functional, HBMEC-2; design: scale not given: the % may be the effect or the level left
Summary of the method: (§2)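 Cells were seeded at 3.5×10^4 cells/mL in 6-well plates at 37 °C, 5% CO2. Compound was added at three concentrations for 24 h, then H2O2 (4.8 mM stock solution) to model and drug wells for 4 h. Cells were collected, washed in cold PBS and resuspended in annexin-binding buffer. Staining was annexin V-FITC 10 min, then PI 5 min, in the dark, followed by flow cytometry with quadrant gating.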

[8] = Inhibition of H2O2-induced apoptosis in human HBMEC2 cells assessed as early apoptotic cells at 3.13 uM preincubated for 24 hrs followed by H2O2 addition measured after 4 hrs by Annexin V-FITC/propidium iodide staining based flow cytometry (reference value: 8.1 %); assay type: functional, HBMEC-2; design: scale not given: the % may be the effect or the level left; summary of the method: as §2
[9] = Inhibition of H2O2-induced apoptosis in human HBMEC2 cells assessed as normal cells at 6.25 uM preincubated for 24 hrs followed by H2O2 addition measured after 4 hrs by Annexin V-FITC/propidium iodide staining based flow cytometry (reference value: 62.1 %); assay type: functional, HBMEC-2; design: scale not given: the % may be the effect or the level left; summary of the method: as §2
SH-SY5Y [10] = experiment: Inhibition of H2O2-induced apoptosis in human SH-SY5Y cells assessed as late apoptotic cells at 1.56 uM preincubated for 24 hrs followed by H2O2 addition measured after 4 hrs by Annexin V-FITC/propidium iodide staining based flow cytometry (reference value: 26.5 %); assay type: functional; design: scale not given: the % may be the effect or the level left; summary of the method: as §2
SH-SY5Y [11] = experiment: Inhibition of H2O2-induced apoptosis in human SH-SY5Y cells assessed as normal cells at 1.56 uM preincubated for 24 hrs followed by H2O2 addition measured after 4 hrs by Annexin V-FITC/propidium iodide staining based flow cytometry (reference value: 67.2 %); assay type: functional; design: scale not given: the % may be the effect or the level left; summary of the method: as §2
SH-SY5Y [12] = experiment: Inhibition of H2O2-induced apoptosis in human SH-SY5Y cells assessed as early apoptotic cells at 3.13 uM preincubated for 24 hrs followed by H2O2 addition measured after 4 hrs by Annexin V-FITC/propidium iodide staining based flow cytometry (reference value: 5.4 %); assay type: functional; design: scale not given: the % may be the effect or the level left; summary of the method: as §2
SH-SY5Y [13] = experiment: Inhibition of H2O2-induced apoptosis in human SH-SY5Y cells assessed as necrotic cells at 6.25 uM preincubated for 24 hrs followed by H2O2 addition measured after 4 hrs by Annexin V-FITC/propidium iodide staining based flow cytometry (reference value: 0.9 %); assay type: functional; design: scale not given: the % may be the effect or the level left; summary of the method: as §2
SH-SY5Y [14] = experiment: Inhibition of H2O2-induced apoptosis in human SH-SY5Y cells assessed as late apoptotic cells at 6.25 uM preincubated for 24 hrs followed by H2O2 addition measured after 4 hrs by Annexin V-FITC/propidium iodide staining based flow cytometry (reference value: 26.5 %); assay type: functional; design: scale not given: the % may be the effect or the level left; summary of the method: as §2
SH-SY5Y [15] = experiment: Inhibition of H2O2-induced apoptosis in human SH-SY5Y cells assessed as normal cells at 6.25 uM preincubated for 24 hrs followed by H2O2 addition measured after 4 hrs by Annexin V-FITC/propidium iodide staining based flow cytometry (reference value: 67.2 %); assay type: functional; design: scale not given: the % may be the effect or the level left; summary of the method: as §2
SH-SY5Y [16] = experiment: Protection against H2O2-induced mitochondrial dysfunction in human SH-SY5Y cells assessed as recovery of mitochondrial membrane potential at 1.56 to 6.25 uM preincubated for 24 hrs followed by H202 addition measured after 4 hrs by Rh123 staining based inverted light microscopic analysis; assay type: functional, cell-based
Summary of the method: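 Cells in 96-well plates (3.5×10^4 cells/mL) were grown 24 h. They were pretreated 24 h with compound at three concentrations, then exposed to H2O2 (4.8 mM stock) for 4 h. Medium was removed and Rh123 added for 30 min at 37 °C. Cells were washed twice in cold PBS and examined immediately under an inverted microscope for green fluorescence.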

Chorioallantoic membrane = experiment: Induction of angiogenesis in chicken chorioallantoic membrane assessed as increase in vascular density at 1 mg/ml measured after 48 hrs by dissecting microscopic analysis; assay type: functional, cell membranes; details: Gallus gallus
Summary of the method: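 Fertile eggs were incubated 7 days at 37 °C and 60% humidity. A small window was opened at one end and the membrane was wetted with a drop of sterile saline. Test solution (0.5, 1 or 2 mg/mL) was applied to the allantoic membrane, with PBS for controls. After 48 h the membrane was separated from the shell, then viewed and photographed under a dissecting microscope.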

Gallus gallus = organism: Gallus gallus; experiment: Induction of angiogenesis in chicken embryo assessed as up regulation of VEGFR2 mRNA expression at 1 mg/ml by RT-PCR analysis; assay type: functional, organism-based
Summary of the method: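 Total RNA came from chick embryos of the 1 mg/mL CAM group (Trizol extraction) and was reverse-transcribed with M-MLV. SYBR real-time PCR ran 40 cycles of 94 °C 15 s / 60 °C 35 s, then 72 °C 10 min. Expression was quantified relative to controls by the 2^-ΔΔCT method.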

HBMEC-2 [17] = experiment: Inhibition of H2O2-induced apoptosis in human HBMEC2 cells preincubated for 24 hrs followed by H2O2 addition measured after 4 hrs by Annexin V-FITC/propidium iodide staining based flow cytometry; assay type: functional, cell-based; summary of the method: as §2
SH-SY5Y [18] = experiment: Protection against H2O2-induced apoptosis in human SH-SY5Y cells assessed as increase in cell number preincubated for 24 hrs followed by H2O2 addition measured after 4 hrs by DAPI staining based inverted phase contrast microscopic analysis; assay type: functional; summary of the method: as §1
HBMEC-2 [19] = experiment: Protection against H2O2-induced apoptosis in human HBMEC2 cells assessed as increase in cell number at 1.56 to 6.25 uM preincubated for 24 hrs followed by H2O2 addition and measured after 4 hrs by Giemsa staining based inverted phase contrast microscopic analysis; assay type: functional; summary of the method: as §1

COc1cc(CNC(=O)/C=C/c2cc(OC)c(OC)cc2OC)ccc1O
Activity (HBMEC-2 [1]): Active | Activity (HBMEC-2 [2]): Active | Activity (SH-SY5Y [3]): Active | Activity (HBMEC-2 [4]): Dose-dependent effect | Activity (SH-SY5Y [5]): Dose-dependent effect | Activity (SH-SY5Y [6]): Dose-dependent effect | Activity [7]: 70.6% | Activity [8]: 8.9% | Activity [9]: 81.4% | Activity (SH-SY5Y [10]): 23.9% | Activity (SH-SY5Y [11]): 70.4% | Activity (SH-SY5Y [12]): 4.2% | Activity (SH-SY5Y [13]): 1.1% | Activity (SH-SY5Y [14]): 14% | Activity (SH-SY5Y [15]): 82.3% | Activity (SH-SY5Y [16]): Active | Activity (Chorioallantoic membrane): Active | Activity (Gallus gallus): Active | inhibition (HBMEC-2 [17]): Dose-dependent effect | Activity (SH-SY5Y [18]): Dose-dependent effect | Activity (HBMEC-2 [19]): Active

Reference: ChEMBL document CHEMBL4406851, “Design, synthesis and biological evaluation of cinnamic acid derivatives with synergetic neuroprotection and angiogenesis effect” (Eur J Med Chem, 2019)
